rCAG RNA binder = binders of r(CAG) RNA repeats, primary screen, biochemical, fluorescence; r(CAG) RNA repeat, TO-PRO-1 dye displacement fluorescence; inhibition, % at 3 µM; 370,000 tested, 1.3% active; AID 651821, 2012;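 active means inhibition above the plate cutoff, the mean of all test compounds on that plate plus 3 SD, cut at about 35% in these data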;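 further: 0% = DMSO alone and 100% = 100 µM mitoxantrone as full dye displacement; higher means more dye released from RNA so lower well fluorescence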
T cell HTS = modulators of CD8 T cell-vesicle binding, primary screen, mouse 2C CD8+ T cells, flow cytometry; 2C CD8+ T cell-vesicle binding; active compounds read low; response (vesicle binding), % at 7 µM; 330,000 tested, 0.068% active;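 active means response, share of CD8 T cells binding vesicles, and their 90th percentile fluorescence all below set limits, cut at about 80% in these data, passing the limit was not always enough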;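 further: values below 100% mean blocked vesicle binding to the CD8+ T cells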
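Also added: QL9-peptide-loaded Drosophila micro-vesicles bearing Ld, ICAM-1 and B7-1; Test system: purified 2C TCR transgenic mouse naive CD8+ T cells; Measured by: cytometric PE anti-B7-1 and Alexa647 anti-CD8 signals after 1% paraformaldehyde fixation; Timing: binding step 1.5 h, 37 °C, antibody labelling 20 min, ice.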
MPTP block = mitochondrial permeability transition pore inhibitors, primary screen, biochemical, isolated mouse mitochondria, absorbance | 360,000 tested, 1.4% active | Ca2+ swelling absorbance, 30 min | inhibition, % at 10 µM | AID 602449, 2012;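 active means inhibition of 50% or more, scaled per plate between neutral and stimulator controls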;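 further: 0% = DMSO wells given calcium and 100% = 1 mM EGTA wells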
Beta2AR agonist = beta2AR agonists driving receptor internalization, primary screen, cell-based, FAP fluorogen, flow cytometry | Am2.2-beta2AR cells | 340,000 tested, 0.43% active | Beta-2 adrenergic receptor (Homo sapiens), P07550 | response, % (no concentration beside the values) | AID 504454, 2011;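 active means response above a set limit, near 3 SD of response in nonfluorescent compounds, cut at about 42% in these data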
Target sequence (P07550 whole entry, looked up): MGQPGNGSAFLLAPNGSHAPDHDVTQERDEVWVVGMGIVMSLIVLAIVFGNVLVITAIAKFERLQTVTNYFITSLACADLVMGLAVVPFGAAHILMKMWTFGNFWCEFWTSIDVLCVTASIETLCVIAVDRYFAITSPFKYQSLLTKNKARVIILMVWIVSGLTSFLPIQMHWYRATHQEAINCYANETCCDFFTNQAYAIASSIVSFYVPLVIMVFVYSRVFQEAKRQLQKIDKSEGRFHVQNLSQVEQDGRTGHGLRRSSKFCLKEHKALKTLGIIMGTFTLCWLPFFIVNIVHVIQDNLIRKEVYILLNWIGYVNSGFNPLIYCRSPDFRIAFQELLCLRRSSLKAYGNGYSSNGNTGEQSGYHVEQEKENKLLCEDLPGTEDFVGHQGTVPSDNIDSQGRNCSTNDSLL
V-ATPase pH = regulators of yeast V-ATPase proton pumping, primary screen, pHLuorin cytosolic pH fluorescence. AID 504577, 2011. 350,000 tested, 0.37% active. response, % at 10 µM. S. cerevisiae; in the data active means response mostly above about 7.3%, no sharp cut-off; inactive means mostly below about 5.4%; further: actives read high
Granule exo inh = LAMP-1 surface exposure blockers, TALL-104 cells – cell-based, flow cytometry, MLPCN library, primary screen. TALL-104 LAMP-1 surface exposure; cells stimulated with thapsigargin and PMA. inhibition, % at 10 µM. 360,000 tested, 0.66% active. AID 651702, 2012;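 active means inhibition above about 55%, limit read from the data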
rCAG binder conf = small molecules binding CAG repeat RNA – biochemical, fluorescence, confirmation. shares compounds with rCAG RNA binder. r(CAG) RNA repeat, TO-PRO-1 dye displacement fluorescence. inhibition, % at 3 µM. 4,300 tested, 70% active. AID 652065, 2013;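 active means inhibition above a per-plate cutoff, the mean inhibition of sample wells plus 3 SD, cut at about 35% in these data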;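 further: loss of TO-PRO-1 fluorescence as compound displaces dye from 1x1 AA loop RNA; 0% = DMSO only wells and 100% = 100 µM mitoxantrone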
dCAG dye counter = displacement of TO-PRO-1 from CAG DNA duplex, counter-screen for rCAG RNA repeat binder project, biochemical, fluorescence, TO-PRO-1 dye, d(CAG) DNA oligo. shares compounds with rCAG RNA binder. 4,300 tested, 94% active. d(CAG) DNA oligo TO-PRO-1 dye displacement. AID 652068, 2013. inhibition, % at 3 µM;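 active means inhibition above its plate's cutoff, the mean test-well inhibition plus 3 SD, cut at about 4.8% in these data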;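 further: 0% = DNA dye mix with DMSO and 100% = 100 µM mitoxantrone; hits displace the dye from DNA and so lower well fluorescence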
An asterisk follows results filed as active. The list is not random: actives were taken first. Their share in the collection is about 3.8%.

How did CCN(CC)C(=O)CC[C@@H]1CC[C@]2(CCCN(C(=O)c3ccno3)C2)O1 do in these assays?
rCAG RNA binder: 3.4

What do the screens show for `Cc1ccc(Nc2ncnc3ccccc23)cc1`?
rCAG RNA binder: -2.3; T cell HTS: 230.2; MPTP block: 0.5; Beta2AR agonist: 3.6; V-ATPase pH: -1.6; Granule exo inh: 4.0

Results for Cc1nc2c(C(=O)NCCC(C)C)c[nH]n2c(=O)c1Cl ?
rCAG RNA binder: 37.0*; T cell HTS: 282.4; MPTP block: -2.8; Beta2AR agonist: 1.5; V-ATPase pH: -0.7; Granule exo inh: 1.7; rCAG binder conf: 36.2*; dCAG dye counter: 8.2*

What do the screens show for `O=C(NC(=S)Nc1ccc(S(=O)(=O)Nc2nccs2)cc1)c1ccccc1F`?
rCAG RNA binder: 41.7*; T cell HTS: 390.1; MPTP block: 0.3; Beta2AR agonist: -6.3; V-ATPase pH: -2.8; Granule exo inh: -16.2; rCAG binder conf: 41.4*; dCAG dye counter: 12.9*

Results for CCOC(=O)c1sc(NC(=O)c2cccnc2)c(C#N)c1C ?
rCAG RNA binder: 8.5; T cell HTS: 854.9; MPTP block: 0.6; Beta2AR agonist: 4.1; V-ATPase pH: -0.6; Granule exo inh: -0.7

Results for C=CCOc1c(Br)cc(/C=N/Nc2ccc(C(=O)O)cc2)cc1OCC ?
rCAG RNA binder: 83.3*; T cell HTS: 236.3; MPTP block: -0.1; Beta2AR agonist: -22.6; V-ATPase pH: -0.3; Granule exo inh: 10.1; rCAG binder conf: 65.8*; dCAG dye counter: 26.1*

How did Cc1nn(CC(=O)NCCCN2CCN(Cc3ccccc3)CC2)c(=O)c2cc(-c3ccccc3)nn12 do in these assays?
rCAG RNA binder: -6.4; T cell HTS: 864.1; MPTP block: 12.1; Beta2AR agonist: -8.6; V-ATPase pH: -3.6; Granule exo inh: 7.5

What do the screens show for `COc1ccc(-c2noc(C3CCCN(C(=O)Nc4cc(C)cc(C)c4)C3)n2)cc1` (stereo not drawn)?
rCAG RNA binder: 1.5

What do the screens show for `Cc1cc(C)c2sc(NNC(=O)c3ccc(S(=O)(=O)N4CCc5ccccc5C4)cc3)nc2c1`?
rCAG RNA binder: 48.2*; T cell HTS: 365.6; MPTP block: 6.7; Beta2AR agonist: 35.5; V-ATPase pH: -1.8; Granule exo inh: -0.5; rCAG binder conf: 58.9*; dCAG dye counter: 29.1*

How did COc1ccc(-c2ccc(NS(=O)(=O)c3cc([N+](=O)[O-])c(C)c([N+](=O)[O-])c3)cc2)nn1 do in these assays?
rCAG RNA binder: 55.5*; T cell HTS: 374.9; MPTP block: 1.9; Beta2AR agonist: 3.8; V-ATPase pH: -4.2; Granule exo inh: -0.8; rCAG binder conf: 42.5*; dCAG dye counter: 15.1*

What do the screens show for `COC(=O)c1ccc(S(=O)(=O)N2CCC(NC(=O)Cc3ccccc3)CC2)cc1`?
rCAG RNA binder: 1.7

Results for O=C(O)c1cccc(-n2cccc2/C=C2\SC(=O)N(Cc3ccccc3F)C2=O)c1 ?
rCAG RNA binder: 10.8; T cell HTS: 281.3; MPTP block: 0.0; Beta2AR agonist: 2.4; V-ATPase pH: -2.4; Granule exo inh: 0.6

Results for NC(Cc1ccc(Cl)cc1)c1csc(NC(=O)Nc2ccccc2)n1 (stereo not drawn) ?
rCAG RNA binder: 37.8*; MPTP block: 6.9; Granule exo inh: 7.9; rCAG binder conf: 22.7; dCAG dye counter: 10.8*

How did Cc1ccc(-c2nn(-c3ccccc3)cc2C(=O)Nc2ccc(C(=O)O)cc2)cc1 do in these assays?
rCAG RNA binder: 44.4*; T cell HTS: 142.3; MPTP block: 1.0; Beta2AR agonist: -10.4; V-ATPase pH: -0.9; Granule exo inh: -3.2; rCAG binder conf: 36.9*; dCAG dye counter: 8.2*

What do the screens show for `CC(C)(C)S(=O)N1Cc2cc(C(=O)O)nc(-c3cccc(-c4cc5ccccc5o4)c3)c2[C@H]1CCO` (stereo partly drawn)?
rCAG RNA binder: 38.8*; MPTP block: -1.3; Granule exo inh: -1.5; rCAG binder conf: 35.0*; dCAG dye counter: 13.3*

What do the screens show for `CC(=O)Nc1cccc(-c2cc(C(C)=O)c3n(c2=O)CCC3)c1`?
rCAG RNA binder: 1.7

How did Cc1cc(C)c2nc(NNC(=O)c3ccc(S(=O)(=O)N4CCc5ccccc5C4)cc3)sc2c1 do in these assays?
rCAG RNA binder: 60.8*; T cell HTS: 389.8; MPTP block: 2.9; Beta2AR agonist: 16.3; V-ATPase pH: 3.2; Granule exo inh: -1.7; rCAG binder conf: 49.9*; dCAG dye counter: 26.1*

How did Nn1c(SCC(=O)Nc2ccc(OCc3ccccc3)cc2)nnc1-c1cc(-c2ccccc2)n[nH]1 do in these assays?
rCAG RNA binder: 5.3

What do the screens show for `COc1ccc(OC)c(/C=C/c2ccc3cccc(O)c3n2)c1`?
rCAG RNA binder: 9.6; T cell HTS: 296.9; MPTP block: 1.3; Beta2AR agonist: 18.0; V-ATPase pH: -2.3; Granule exo inh: 2.0

What do the screens show for `CCCCc1c(-c2ccccc2OC)ncn1Cc1cccc(F)c1F`?
rCAG RNA binder: -0.6

What do the screens show for `CC(C)=CCC[C@@]1(C(=O)O)[C@@H]2C/C=C(\C)CC/C=C(\C)CC[C@H]1[C@]1(CC2)CO1`?
rCAG RNA binder: 14.0

How did COc1ccc(CN(CCN2CCOCC2)C(=O)c2ccc(F)cc2Cl)cc1OC do in these assays?
rCAG RNA binder: 5.1

What do the screens show for `NNc1nc(Nc2ccc([N+](=O)[O-])cc2)nc(N2CCCCCC2)n1`?
rCAG RNA binder: 35.9*; T cell HTS: 179.9; MPTP block: 1.4; Beta2AR agonist: 8.9; V-ATPase pH: 1.8; Granule exo inh: -7.1; rCAG binder conf: 28.8; dCAG dye counter: 16.3*

Results for Cc1ccc(SCCNC(=S)Nc2cc(C)ccc2C)cc1 ?
rCAG RNA binder: -0.8; T cell HTS: 415.8; MPTP block: -0.3; Beta2AR agonist: -2.1; V-ATPase pH: 1.4; Granule exo inh: 1.6

How did COc1ccc2ccccc2c1C1CC(=O)N2CN(Cc3ccco3)CSC2=C1C#N (stereo not drawn) do in these assays?
rCAG RNA binder: 49.2*; T cell HTS: 536.5; MPTP block: -0.3; Beta2AR agonist: -3.1; V-ATPase pH: 1.1; Granule exo inh: 15.6; rCAG binder conf: 26.4; dCAG dye counter: 14.0*
